According to ChEMBL document CHEMBL2074042, “beta-lactam antibiotics as substrates for OCTN2, an organic cation/carnitine transporter” (J Biol Chem, 2000):
pIC50: −log10 of the molar value. Blank lines part the entries; values can stand above or below the molecule they belong to.

Assays:
Format in all cases: functional, cell-based
[1] = target: T1, Organic cation/carnitine transporter 2 (Homo sapiens, UniProt O76082); test: TP_TRANSPORTER: inhibition of Carnitine uptake (Carnitine: 0.02 uM, Ampicillin: 2500 uM) in OCTN2-expressing HeLa cells
T1 sequence (O76082 whole entry): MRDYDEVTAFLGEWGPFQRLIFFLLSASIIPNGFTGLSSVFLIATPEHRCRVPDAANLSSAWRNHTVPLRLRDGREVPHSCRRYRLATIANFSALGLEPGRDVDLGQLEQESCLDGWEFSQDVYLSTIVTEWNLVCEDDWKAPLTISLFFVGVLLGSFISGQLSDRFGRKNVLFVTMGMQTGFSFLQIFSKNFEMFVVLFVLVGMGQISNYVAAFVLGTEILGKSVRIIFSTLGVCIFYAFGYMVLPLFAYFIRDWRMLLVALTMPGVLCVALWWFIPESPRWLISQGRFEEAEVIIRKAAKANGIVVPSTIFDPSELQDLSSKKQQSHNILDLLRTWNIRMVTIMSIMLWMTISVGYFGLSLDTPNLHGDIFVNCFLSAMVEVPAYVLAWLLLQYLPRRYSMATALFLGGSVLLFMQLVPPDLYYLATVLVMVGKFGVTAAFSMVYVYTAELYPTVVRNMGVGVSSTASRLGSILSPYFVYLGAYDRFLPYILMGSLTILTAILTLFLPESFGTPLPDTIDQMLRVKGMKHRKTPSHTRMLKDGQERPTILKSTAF

[2] = target: T2, Organic cation/carnitine transporter 2 (Rattus norvegicus, UniProt O70594); test: (§1) TP_TRANSPORTER: inhibition of Carnitine uptake (Carnitine: 0.02 uM, Cefadroxil: 2500 uM) in OCTN2-expressing HeLa cells; conditions: human
T2 sequence (O70594 whole entry): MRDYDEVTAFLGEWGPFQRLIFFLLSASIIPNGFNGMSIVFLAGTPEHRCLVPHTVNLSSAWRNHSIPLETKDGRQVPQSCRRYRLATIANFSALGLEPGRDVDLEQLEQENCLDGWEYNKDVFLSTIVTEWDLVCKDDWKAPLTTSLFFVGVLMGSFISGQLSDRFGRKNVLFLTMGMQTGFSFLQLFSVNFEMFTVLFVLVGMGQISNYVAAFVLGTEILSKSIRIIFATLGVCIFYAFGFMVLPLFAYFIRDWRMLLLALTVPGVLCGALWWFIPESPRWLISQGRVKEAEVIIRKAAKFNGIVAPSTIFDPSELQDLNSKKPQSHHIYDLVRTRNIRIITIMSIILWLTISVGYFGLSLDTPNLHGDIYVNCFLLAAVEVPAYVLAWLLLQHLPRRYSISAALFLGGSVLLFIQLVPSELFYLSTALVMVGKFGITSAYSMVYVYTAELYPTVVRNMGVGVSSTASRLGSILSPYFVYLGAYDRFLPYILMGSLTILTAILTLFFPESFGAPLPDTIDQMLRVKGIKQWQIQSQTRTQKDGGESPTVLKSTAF
Procedure, shortened: (§2)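 HeLa cells expressed human or rat OCTN2 cDNA by vaccinia virus/T7 system. [3H]carnitine (20 nM) uptake for 30 min at room temperature in Na+-containing Hepes/Tris buffer, pH 7.5, with β-lactam at 2.5 mM. Lysate radioactivity counted. Endogenous activity from vector-only cells subtracted. Four measurements from two transfections.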

[3] = target: T1, Organic cation/carnitine transporter 2; test: as §1; procedure, shortened: as §2
[4] = target: T1, Organic cation/carnitine transporter 2; test: TP_TRANSPORTER: inhibition of Carnitine uptake (Carnitine: 0.02 uM, Cefdinir: 2500 uM) in OCTN2-expressing HeLa cells
[5] = target: T3, Solute carrier family 15 member 2 (Rattus norvegicus) (UniProt Q63424); test: TP_TRANSPORTER: inhibition of Gly-Sar uptake (Gly-Sar: 25 uM, Cefepime: 2500uM) in PEPT2-expressing HeLa cells
T3 sequence (whole entry): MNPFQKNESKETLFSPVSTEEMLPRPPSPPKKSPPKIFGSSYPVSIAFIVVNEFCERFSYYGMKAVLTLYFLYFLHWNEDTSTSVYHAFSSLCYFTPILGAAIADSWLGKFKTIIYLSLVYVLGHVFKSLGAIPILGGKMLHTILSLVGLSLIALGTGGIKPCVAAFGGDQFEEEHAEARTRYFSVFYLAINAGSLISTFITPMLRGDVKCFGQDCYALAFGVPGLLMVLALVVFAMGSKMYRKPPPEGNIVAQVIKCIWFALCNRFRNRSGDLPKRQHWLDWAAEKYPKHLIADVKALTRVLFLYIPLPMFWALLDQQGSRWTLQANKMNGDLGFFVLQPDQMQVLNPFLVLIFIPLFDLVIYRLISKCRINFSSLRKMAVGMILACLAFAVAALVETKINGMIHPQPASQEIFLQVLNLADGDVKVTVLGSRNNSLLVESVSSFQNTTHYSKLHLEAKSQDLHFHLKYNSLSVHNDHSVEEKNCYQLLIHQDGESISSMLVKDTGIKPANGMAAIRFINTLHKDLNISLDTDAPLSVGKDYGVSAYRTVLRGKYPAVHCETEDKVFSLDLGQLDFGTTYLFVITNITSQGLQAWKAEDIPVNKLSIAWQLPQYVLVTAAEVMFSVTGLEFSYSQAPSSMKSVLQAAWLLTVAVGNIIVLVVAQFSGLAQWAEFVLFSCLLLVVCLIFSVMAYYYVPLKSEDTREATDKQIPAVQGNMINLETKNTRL
Procedure, shortened: (§3)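 HeLa cells expressing rat PEPT2 cDNA. [14C]glycylsarcosine (25 μM) uptake for 5 min under an inward H+ gradient in Mes/Tris buffer, pH 6.0, with test compound at 2.5 mM. Vector-cell uptake subtracted. Results as percent of control, three independent measurements, mean ± S.E.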

[6] = target: T4, OCTN2 (organic cation/carnitine transporter 2) (Rattus norvegicus, UniProt O70594); test: TP_TRANSPORTER: inhibition of Carnitine uptake (Carnitine: 0.02 uM, Cefepime: 2500 uM) in OCTN2-expressing HeLa cells; design: scale not given: the % may be the effect or the level left; conditions: human, probe carnitine (0.02 uM), read-out: Activity; procedure, shortened: as §2
T4 sequence (O70594 whole entry): T2 sequence (O70594 whole entry)

[7] = target: T5, Solute carrier family 15 member 1 (Homo sapiens) (UniProt P46059); test: TP_TRANSPORTER: inhibition of Gly-Sar uptake (Gly-Sar: 50 uM, Cefepime: 2500uM) in PEPT1-expressing HeLa cells
T5 sequence (whole entry): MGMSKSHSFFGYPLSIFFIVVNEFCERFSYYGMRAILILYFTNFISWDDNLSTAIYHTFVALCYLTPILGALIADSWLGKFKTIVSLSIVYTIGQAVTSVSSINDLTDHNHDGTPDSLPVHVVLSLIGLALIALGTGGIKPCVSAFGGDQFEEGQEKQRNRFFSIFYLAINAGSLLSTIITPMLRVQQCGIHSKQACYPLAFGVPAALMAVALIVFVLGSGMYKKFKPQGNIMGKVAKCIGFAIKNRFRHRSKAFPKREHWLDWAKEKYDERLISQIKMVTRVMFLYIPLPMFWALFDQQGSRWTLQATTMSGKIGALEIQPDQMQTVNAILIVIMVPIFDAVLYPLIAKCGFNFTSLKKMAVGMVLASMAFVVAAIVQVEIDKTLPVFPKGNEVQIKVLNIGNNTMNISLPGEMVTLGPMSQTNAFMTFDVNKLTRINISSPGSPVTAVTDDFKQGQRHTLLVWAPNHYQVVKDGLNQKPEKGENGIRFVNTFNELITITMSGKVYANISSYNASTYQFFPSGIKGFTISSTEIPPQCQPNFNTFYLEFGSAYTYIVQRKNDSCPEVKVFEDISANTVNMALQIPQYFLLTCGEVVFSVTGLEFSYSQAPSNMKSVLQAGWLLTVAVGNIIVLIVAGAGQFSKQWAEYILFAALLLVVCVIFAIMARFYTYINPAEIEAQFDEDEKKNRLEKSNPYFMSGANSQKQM
Procedure, shortened: (§4)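 HeLa cells expressing human PEPT1 cDNA. [14C]glycylsarcosine (50 μM) uptake for 5 min in Mes/Tris buffer, pH 6.0, giving an H+ gradient, with test compound at 2.5 mM. Vector-transfected uptake subtracted. Percent of control, n=3, mean ± S.E.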

[8] = target: T1, Organic cation/carnitine transporter 2; test: TP_TRANSPORTER: inhibition of Carnitine uptake (Carnitine: 0.02 uM) in OCTN2-expressing HeLa cells
[9] = target: T1, Organic cation/carnitine transporter 2; test: TP_TRANSPORTER: inhibition of Carnitine uptake (Carnitine: 0.02 uM, Cefixime: 2500 uM) in OCTN2-expressing HeLa cells
[10] = target: T4, OCTN2 (organic cation/carnitine transporter 2); test: (§5) TP_TRANSPORTER: inhibition of Carnitine uptake (Carnitine: 0.02 uM, Cefluprenam: 2500 uM) in OCTN2-expressing HeLa cells; design: scale not given: the % may be the effect or the level left; conditions: human, probe carnitine (0.02 uM), read-out: Activity; procedure, shortened: as §2
[11] = target: T6, OCTN2 (organic cation/carnitine transporter 2) (Homo sapiens, UniProt O76082); test: as §5; design: scale not given: the % may be the effect or the level left; conditions: probe carnitine (0.02 uM), read-out: Activity; procedure, shortened: as §2
T6 sequence (O76082 whole entry): T1 sequence (O76082 whole entry)

[12] = target: T3, Solute carrier family 15 member 2 (Rattus norvegicus); test: TP_TRANSPORTER: inhibition of Gly-Sar uptake (Gly-Sar: 25 uM, Cefluprenam: 2500uM) in PEPT2-expressing HeLa cells; procedure, shortened: as §3
[13] = target: T5, Solute carrier family 15 member 1 (Homo sapiens); test: TP_TRANSPORTER: inhibition of Gly-Sar uptake (Gly-Sar: 50 uM, Cefluprenam: 2500uM) in PEPT1-expressing HeLa cells; procedure, shortened: as §4

SMILES: CO/N=C(\C(=O)N[C@@H]1C(=O)N2C(C(=O)[O-])=C(C[N+]3(C)CCCC3)CS[C@H]12)c1csc(N)n1 [CEFEPIME]
- Activity [5]: is not an inhibitor [-]
- activity at 2500 µM [6]: 28%
- Activity [7]: is not an inhibitor [-]
- pIC50 [8]: 2.77

SMILES: C=CC1=C(C(=O)O)N2C(=O)[C@@H](NC(=O)/C(=N\OCC(=O)O)c3csc(N)n3)[C@H]2SC1 [CEFIXIME]
- Activity [9]: is not an inhibitor [-]

SMILES: CC[N+](C)(C/C=C/C1=C(C(=O)[O-])N2C(=O)[C@@H](NC(=O)/C(=N\OCF)c3nsc(N)n3)[C@H]2SC1)CC(N)=O (stereo partly drawn) [CEFLUPRENAM]
- activity at 2500 µM [10]: 76%
- activity at 2500 µM [11]: 74%
- Activity [12]: is not an inhibitor [-]
- Activity [13]: is not an inhibitor [-]

Further lines, results first:

- Activity [1]: is not an inhibitor [-]
SMILES: CC1(C)S[C@@H]2[C@H](NC(=O)[C@H](N)c3ccccc3)C(=O)N2[C@H]1C(=O)O [AMPICILLIN]

- Activity [2]: is not an inhibitor [-]
- Activity [3]: is not an inhibitor [-]
SMILES: CC1=C(C(=O)O)N2C(=O)[C@@H](NC(=O)[C@H](N)c3ccc(O)cc3)[C@H]2SC1 [CEFADROXIL]

- Activity [4]: is not an inhibitor [-]
SMILES: C=CC1=C(C(=O)O)N2C(=O)[C@@H](NC(=O)/C(=N\O)c3csc(N)n3)[C@H]2SC1 [CEFDINIR]
